Holding throughout (type): functional, cell-based
Experiment [1] has as its system K562. Kind of experiment: Cytotoxicity against human K562 cells after 72 hrs by MTT assay. The following applies: K562, 72 h. The essentials: (§1)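 Suspension cultures (BV-173 pre-B-cell leukemia or K-562 chronic myeloid leukemia, from DSMZ) kept in log phase in RPMI-1640 with 10% FBS and 2 mM L-glutamine, 37 °C, humidified 5% CO2. Compounds dissolved in DMSO and diluted in RPMI-1640, final DMSO at most 0.5%. Exposure 72 h, MTT-dye reduction read-out. Six wells per concentration, experiments in triplicate, IC50 from concentration-response fits.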
(In general: Tetrazolium assays rely on reduction of a dye to a coloured formazan, in cell work by metabolically active cells.)

Experiment [2] relates to BV-173. Kind of experiment: Cytotoxicity against human BV173 cells after 72 hrs by MTT assay. As to conditions: BV-173, 72 h. Summed up:
as §1

For experiment [3], the system named is BV-173. Kind of experiment: Induction of apoptosis in BV173 cells assessed as DNA fragmentation at 0.25 uM after 24hrs. The following applies: Homo sapiens, 2.5 uM, in the assay text read “2.5 uM” for “0.25 uM”. Summed up:
(§2)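 Apoptosis assay: exponentially growing BV-173 cells, 1 × 10⁶, exposed 24 h to compound or etoposide, with solvent-treated cells as controls. DNA was extracted from the cytosolic fraction and examined for fragmentation as laddering beside a DNA-laddering marker.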

The test system of experiment [4] is BV-173. Kind of experiment: Induction of apoptosis in BV173 cells assessed as DNA fragmentation at 2.5 uM after 24hrs. As to conditions: Homo sapiens. The essentials: as §2

The source made the active and inactive calls. No cut-off for these calls is given here.

Take `CN(C)Cn1c(=O)oc2cc(C(=O)/C=C/c3ccccc3)ccc21`: the IC50 came to 27.2 µM in experiment [1] and 6.6 µM in experiment [2].

The compound `COc1ccc(/C=C/C(=O)c2ccc3c(c2)oc(=O)n3CN(C)C)cc1` had an IC50 in experiment [2] of 17.7 µM.

On to `O=C(/C=C/c1ccccc1)c1ccc2[nH]c(=O)oc2c1`, for which inhibition in experiment [2] was half-maximal at 18.4 µM (IC50).

`O=C(/C=C/c1ccccc1)c1ccc2c(c1)oc(=O)n2CN1CCSCC1`: the results for the IC50 in experiment [1] and in experiment [2] were 42.2 µM and 7.9 µM, respectively.

On to `COc1ccc(/C=C/C(=O)c2ccc3c(c2)oc(=O)n3CN2CCN(Cc3ccccc3)CC2)cc1`, for which the IC50 in experiment [1] was 24.2 µM; in experiment [2], 6.2 µM.

Take `O=C(/C=C/c1ccccc1)c1ccc2c(c1)oc(=O)n2CN1CCN(Cc2ccccc2)CC1`: the IC50 is 29.5 µM in experiment [1] and 9.4 µM in experiment [2].

On to `COc1cc([C@@H]2c3cc4c(cc3[C@@H](O[C@@H]3O[C@@H]5CO[C@@H](C)O[C@H]5[C@H](O)[C@H]3O)[C@H]3COC(=O)[C@H]23)OCO4)cc(OC)c1O` [ETOPOSIDE], for which the IC50 in experiment [1] is 3.1 µM; in experiment [2] it was 0.9 µM. The result in experiment [3] was Active.

With `O=C(/C=C/c1ccccc1)c1ccc2c(c1)oc(=O)n2CN1CCCCC1`, the concentration for half-maximal inhibition (IC50) was determined as 38.3 µM in experiment [1] and 8.2 µM in experiment [2].

Regarding `COc1ccc(/C=C/C(=O)c2ccc3c(c2)oc(=O)n3CN2CCN(c3ccccc3OC)CC2)cc1`, the values for the IC50 in experiment [1] and in experiment [2] were 12.4 µM and 5.4 µM, respectively. In addition, the outcome in experiment [4] was Active.

For the compound `O=C(/C=C/c1ccccc1)c1ccc2c(c1)oc(=O)n2CN1CCOCC1`, the IC50 was found to be 31.7 µM in experiment [1] and 7.4 µM in experiment [2].

`COc1ccccc1N1CCN(Cn2c(=O)oc3cc(C(=O)/C=C/c4ccccc4)ccc32)CC1`: the IC50 worked out at 30.1 µM in experiment [1] and 9.2 µM in experiment [2].

`COc1ccc(/C=C/C(=O)c2ccc3c(c2)oc(=O)n3CN2CCCCC2)cc1`: the IC50 in experiment [2] was determined as 15.3 µM.

For the compound `COc1ccc(/C=C/C(=O)c2ccc3[nH]c(=O)oc3c2)cc1`, in experiment [2], half-maximal inhibition (IC50) required 9.2 µM.

As for `COc1ccc(/C=C/C(=O)c2ccc3c(c2)oc(=O)n3CN2CCOCC2)cc1`, the IC50 in experiment [1] came out at 22.7 µM; in experiment [2] it was 4.7 µM.

Consider `COc1ccc(/C=C/C(=O)c2ccc3c(c2)oc(=O)n3CN2CCSCC2)cc1`, for which the results for the IC50 in experiment [1] and in experiment [2] were 21.2 µM and 6.1 µM, respectively. The result in experiment [4] was Active.

The IC50 is the concentration needed to halve the response being measured. Low readings indicate greater potency in that assay, high ones weaker potency in that assay.
